Columns and labels:
[1] = target: Gamma-secretase; assay: Inhibition of gamma secretase isolated from HeLa cells by ELISA; assay type: cell-free, Homo sapiens
Summary of the method: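 HeLa membranes were washed in 0.1 M Na2CO3, pH 11.3, then solubilized in 1% CHAPSO. The preparation (0.2 mg protein/mL) was incubated with compound or DMSO and the C100Flag substrate at 37 °C for 0 or 4 h. Reactions were stopped with 0.5% SDS and boiling for 5 min. Aβ x-40 and x-42 products were measured by sandwich ELISA (capture 2G3/21F12, biotinylated 266 reporter).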

[2] = target: Gamma-secretase; assay: Inhibition of gamma secretase in CHO cells expressing human APP by ELISA; assay type: cell-based
Summary of the method: (§1)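 CHO 7w cells stably expressing the 751-residue APP splice variant, grown to confluence in DMEM with 200 μg/mL G418. Compounds were added from DMSO stocks to a final 1% DMSO; vehicle-only wells served as controls. After 4 or 24 h, the medium was spun at 3000g for 5 min. Aβ40 and Aβ42 were measured by sandwich ELISA (capture 2G3/21F12, biotinylated 3D6 reporter, TMB read at 455 nm). Mean ± SD of three experiments.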

[3] = target: Gamma-secretase; assay: Inhibition of gamma secretase in CHO cells expressing human APP after 4 hrs by ELISA; assay type: cell-based; summary of the method: as §1
[4] = target: Gamma-secretase; assay: Inhibition of gamma secretase in CHO cells expressing human APP after 24 hrs by ELISA; assay type: cell-based; summary of the method: as §1

Compound	IC50 [1] [µM]	IC50 [2] [µM]	IC50 [3] [µM]	IC50 [4] [µM]
COC(=O)[C@H](NC(=O)[C@@H](CC(C)C)NC(=O)N(Cc1ccccc1)C[C@@H](O)[C@@H](Cc1ccccc1)NC(=O)[C@@H](C)NC(=O)OC(C)(C)C)C(C)C	12	30	–	–
COC(=O)[C@H](NC(=O)[C@@H](Cc1ccccc1)NC(=O)N(Cc1ccccc1)C[C@@H](O)[C@@H](Cc1ccccc1)NC(=O)OC(C)(C)C)C(C)C	9	24	–	–
COC(=O)[C@H](NC(=O)[C@@H](CC(C)C)NC(=O)N(Cc1ccccc1)C[C@@H](O)[C@@H](Cc1ccccc1)NC(=O)OC(C)(C)C)C(C)C	0.1	2	2	17
COC(=O)[C@@H](NC(=O)[C@@H](CC(C)C)NC(=O)N(Cc1ccccc1)C[C@@H](O)[C@H](Cc1ccccc1)NC(=O)OC(C)(C)C)C(C)C	0.06	0.8	–	–
COC(=O)[C@H](NC(=O)[C@H](NC(=O)N(Cc1ccccc1)C[C@@H](O)[C@@H](Cc1ccccc1)NC(=O)OC(C)(C)C)C(C)C)C(C)C	2	12	–	–
CC(C)C[C@H](NC(=O)[C@@H](CC(C)C)NC(=O)N(Cc1ccccc1)C[C@@H](O)[C@@H](Cc1ccccc1)NC(=O)OC(C)(C)C)C(=O)OC(C)(C)C	–	–	0.6	7
COC(=O)[C@@H](CC(C)C)NC(=O)[C@@H](CC(C)C)NC(=O)N(Cc1ccccc1)C[C@@H](O)[C@@H](Cc1ccccc1)NC(=O)OC(C)(C)C	0.2	3	3	9
COC(=O)[C@@H](C)NC(=O)[C@@H](CC(C)C)NC(=O)N(Cc1ccccc1)C[C@@H](O)[C@@H](Cc1ccccc1)NC(=O)OC(C)(C)C	2	7	–	–
COC(=O)[C@@H](NC(=O)[C@@H](CC(C)C)NC(=O)N(Cc1ccccc1)C[C@@H](O)[C@@H](Cc1ccccc1)NC(=O)OC(C)(C)C)C(C)C	0.8	8	–	–
COC(=O)[C@H](NC(=O)[C@@H](CC(C)C)NC(=O)N(Cc1ccccc1)C[C@@H](O)[C@@H](Cc1ccccc1)NC(=O)[C@H](NC(=O)OC(C)(C)C)C(C)C)C(C)C	3	7	–	–
CC(C)C[C@H](NC(=O)N(Cc1ccccc1)C[C@@H](O)[C@H](Cc1ccccc1)NC(=O)OC(C)(C)C)C(=O)N[C@H](CC(C)C)C(=O)OC(C)(C)C	–	–	0.4	5
COC(=O)[C@H](NC(=O)[C@@H](CC(C)C)NC(=O)N(Cc1ccccc1)C[C@H](O)[C@@H](Cc1ccccc1)NC(=O)OC(C)(C)C)C(C)C	3	10	–	–
COC(=O)[C@H](NC(=O)[C@@H](CC(C)C)NC(=O)N(Cc1ccccc1)C[C@@H](O)[C@@H](Cc1ccccc1)NC(=O)[C@@H](CC(C)C)NC(=O)OC(C)(C)C)C(C)C	0.9	2	–	–
COC(=O)[C@@H](NC(=O)[C@H](CC(C)C)NC(=O)N(Cc1ccccc1)C[C@@H](O)[C@H](Cc1ccccc1)NC(=O)OC(C)(C)C)C(C)C	0.01	0.4	0.4	18
COC(=O)[C@H](NC(=O)[C@@H](C)NC(=O)N(Cc1ccccc1)C[C@@H](O)[C@@H](Cc1ccccc1)NC(=O)OC(C)(C)C)C(C)C	3	10	–	–
CC(C)C[C@@H](NC(=O)N(Cc1ccccc1)C[C@@H](O)[C@@H](Cc1ccccc1)NC(=O)OC(C)(C)C)C(=O)N[C@@H](C(=O)OC(C)(C)C)C(C)C	–	–	3	6.2

Now from value to compound:

IC50 [1] [µM]	IC50 [2] [µM]	IC50 [3] [µM]	IC50 [4] [µM]	Compound
0.8	3	–	–	COC(=O)[C@@H](Cc1ccccc1)NC(=O)[C@@H](CC(C)C)NC(=O)N(Cc1ccccc1)C[C@@H](O)[C@@H](Cc1ccccc1)NC(=O)OC(C)(C)C
0.08	0.8	–	–	COC(=O)[C@H](NC(=O)[C@H](CC(C)C)NC(=O)N(Cc1ccccc1)C[C@@H](O)[C@@H](Cc1ccccc1)NC(=O)OC(C)(C)C)C(C)C
7	12	–	–	COC(=O)[C@H](NC(=O)[C@@H](CC(C)C)NC(=O)N(C)C[C@@H](O)[C@@H](Cc1ccccc1)NC(=O)OC(C)(C)C)C(C)C
2	8	–	–	COC(=O)[C@H](NC(=O)[C@@H](CC(C)C)NC(=O)N(Cc1ccccc1)C[C@@H](O)[C@@H](Cc1ccccc1)NC(=O)[C@@H](Cc1ccccc1)NC(=O)OC(C)(C)C)C(C)C
4	8	–	–	COC(=O)[C@H](NC(=O)[C@@H](CC(C)C)NC(=O)N(C[C@@H](O)[C@@H](Cc1ccccc1)NC(=O)OC(C)(C)C)C(C)C)C(C)C
–	–	0.3	6	CC(C)C[C@H](NC(=O)N(Cc1ccccc1)C[C@@H](O)[C@H](Cc1ccccc1)NC(=O)OC(C)(C)C)C(=O)N[C@H](C(=O)OC(C)(C)C)C(C)C
2	8	–	–	COC(=O)[C@@H](CC(C)C)NC(=O)[C@@H](CC(C)C)NC(=O)N(Cc1ccccc1)C[C@H](O)[C@@H](Cc1ccccc1)NC(=O)OC(C)(C)C
0.03	0.6	0.6	9.4	COC(=O)[C@H](CC(C)C)NC(=O)[C@H](CC(C)C)NC(=O)N(Cc1ccccc1)C[C@@H](O)[C@H](Cc1ccccc1)NC(=O)OC(C)(C)C
6	15	–	–	COC(=O)[C@@H](CC(C)C)NC(=O)N(Cc1ccccc1)C[C@@H](O)[C@@H](Cc1ccccc1)NC(=O)OC(C)(C)C
2	5	–	–	COC(=O)[C@H](NC(=O)[C@@H](CC(C)C)NC(=O)N(CC(C)C)C[C@@H](O)[C@@H](Cc1ccccc1)NC(=O)OC(C)(C)C)C(C)C
0.6	1	–	–	COC(=O)[C@H](NC(=O)[C@H](CC(C)C)NC(=O)N(Cc1ccccc1)C[C@@H](O)[C@H](Cc1ccccc1)NC(=O)OC(C)(C)C)C(C)C
0.03	0.6	–	–	COC(=O)[C@H](NC(=O)[C@@H](CC(C)C)NC(=O)N(Cc1ccccc1)C[C@@H](O)[C@H](Cc1ccccc1)NC(=O)OC(C)(C)C)C(C)C
0.01	0.4	–	–	COC(=O)[C@@H](NC(=O)[C@H](CC(C)C)NC(=O)N(Cc1ccccc1)C[C@@H](O)[C@@H](Cc1ccccc1)NC(=O)OC(C)(C)C)C(C)C
